Tests used:
[1] = biological target: T1, Orexin/Hypocretin receptor type 1 (Homo sapiens, UniProt O43613); assay: Antagonist activity at human OX1R expressed in CHO cells by FLIPR assay; type: cell-based
T1 sequence (O43613 whole entry): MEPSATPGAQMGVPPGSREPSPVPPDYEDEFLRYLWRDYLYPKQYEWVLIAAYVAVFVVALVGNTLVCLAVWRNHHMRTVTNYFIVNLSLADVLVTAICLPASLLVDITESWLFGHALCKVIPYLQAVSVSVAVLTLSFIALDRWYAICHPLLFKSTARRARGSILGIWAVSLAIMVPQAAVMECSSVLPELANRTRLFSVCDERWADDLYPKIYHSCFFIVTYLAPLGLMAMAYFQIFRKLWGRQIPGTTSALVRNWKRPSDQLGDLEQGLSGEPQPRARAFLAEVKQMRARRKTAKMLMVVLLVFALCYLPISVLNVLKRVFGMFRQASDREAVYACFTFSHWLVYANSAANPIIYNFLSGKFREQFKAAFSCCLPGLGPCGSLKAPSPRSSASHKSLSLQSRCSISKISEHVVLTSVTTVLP

[2] = Lipophilicity, log D of the compound; type: physicochemical; details: octanol/water
[3] = biological target: T2, Orexin receptor type 2 (Homo sapiens, UniProt O43614); assay: Antagonist activity at human OX2R expressed in CHO cells by FLIPR assay; type: cell-based
T2 sequence (O43614 whole entry): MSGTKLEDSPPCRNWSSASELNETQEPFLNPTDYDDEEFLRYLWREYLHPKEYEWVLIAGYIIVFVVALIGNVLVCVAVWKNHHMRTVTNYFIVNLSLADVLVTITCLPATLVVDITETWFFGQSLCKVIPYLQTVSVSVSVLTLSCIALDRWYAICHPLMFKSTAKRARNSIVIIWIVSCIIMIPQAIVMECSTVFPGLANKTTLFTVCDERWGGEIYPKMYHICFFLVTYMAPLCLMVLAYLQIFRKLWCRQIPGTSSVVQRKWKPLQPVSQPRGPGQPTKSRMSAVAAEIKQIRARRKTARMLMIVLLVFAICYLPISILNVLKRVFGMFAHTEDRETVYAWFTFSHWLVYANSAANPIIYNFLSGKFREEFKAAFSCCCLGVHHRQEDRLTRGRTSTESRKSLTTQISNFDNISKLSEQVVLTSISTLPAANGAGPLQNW

[4] = system: Canis familiaris; assay: Effect on sleep parameter in po dosed Beagle dog by EEG analysis; type: functional, Canis lupus familiaris
[5] = Half life in human plasma at 5 to 250 mg, po; type: ADME, organism-based
[6] = Oral bioavailability rhesus monkey; type: ADME, organism-based, Macaca mulatta; details: in vivo
[7] = system: Rattus norvegicus; assay: Effect on sleep parameter in po dosed Sprague-Dawley rat by EEG analysis; type: functional
[8] = system: Mus musculus; assay: Effect on sleep parameter in po dosed C57/BL6 mouse by EEG analysis; type: functional
[9] = Clearance in iv dosed rhesus monkey; type: ADME, organism-based, Macaca mulatta; details: in vivo
[10] = system: Rhesus monkey; assay: Effect on sleep parameter in po dosed rhesus monkey by EEG analysis; type: functional, Macaca mulatta
[11] = Plasma protein binding in rhesus monkey; type: ADME, cell-free, Macaca mulatta; details: read-out: PPB (converted)
[12] = Clearance in iv dosed Sprague-Dawley rat; type: ADME, organism-based; details: in vivo
[13] = Half life in iv dosed Beagle dog; type: ADME, organism-based, Canis lupus familiaris; details: in vivo
[14] = Clearance in iv dosed Beagle dog; type: ADME, organism-based, Canis lupus familiaris; details: in vivo
[15] = Half life in iv dosed Sprague-Dawley rat; type: ADME, organism-based; details: in vivo
[16] = system: Liver microsome; assay: GSH activity in human liver microsomes assessed as reduction in GSH adduct formation; type: ADME; set-up: scale not given: the % may be the effect or the level left
[17] = Plasma protein binding in human; type: ADME, cell-free; details: read-out: PPB (converted)
[18] = Plasma protein binding in Beagle dog; type: ADME, cell-free, Canis lupus familiaris; details: read-out: PPB (converted)
[19] = biological target: Cytochrome P450 3A4 (Homo sapiens, UniProt P08684); assay: Inhibition of CYP3A4 (unknown origin); type: ADME
[20] = Oral bioavailability Beagle dog; type: ADME, organism-based, Canis lupus familiaris; details: in vivo
[21] = Tmax in human plasma at 5 to 250 mg, po; type: ADME, organism-based
[22] = Oral bioavailability in Sprague-Dawley rat; type: ADME, organism-based; details: in vivo
[23] = Plasma protein binding in Sprague-Dawley rat; type: ADME, cell-free; details: read-out: PPB (converted)
[24] = Half life in iv dosed rhesus monkey; type: ADME, organism-based, Macaca mulatta; details: in vivo
[25] = organism: Rattus norvegicus; assay: Receptor occupancy at OX2R in rat brain assessed as drug level in plasma; type: functional
[26] = Half life in Beagle dog 1 mg/kg, iv; type: ADME, organism-based, Canis lupus familiaris; details: in vivo
[27] = Oral bioavailability in Beagle dog at 3 mg/kg; type: ADME, organism-based, Canis lupus familiaris; details: in vivo
[28] = Clearance in Wistar rat at 1 mg/kg, iv; type: ADME, organism-based; details: in vivo
[29] = Clearance in Beagle dog 1 mg/kg, iv; type: ADME, organism-based, Canis lupus familiaris; details: in vivo
[30] = Plasma protein binding in Wistar rat; type: ADME, cell-free; details: read-out: PPB (converted)
[31] = Half life in Wistar rat at 1 mg/kg, iv; type: ADME, organism-based; details: in vivo
[32] = Oral bioavailability in Wistar rat at 10 mg/kg; type: ADME, organism-based; details: in vivo
[33] = system: Rattus norvegicus; assay: Effect on sleep parameter in po dosed Wistar rat by EEG analysis; type: functional
[34] = Half life in human plasma at 1 to 1500 mg, po administered as single dose; type: ADME, organism-based
[35] = Tmax in human at 1 to 1500 mg, po administered as single dose; type: ADME, organism-based; details: in vivo
[36] = Ratio of drug level in brain to plasma in Wistar rat; type: ADME, cell-free; details: read-out: BPR
[37] = system: Homo sapiens; assay: Effect on sleep parameter in insomnia patient assessed as wake after sleep onset time at 30 mg, po administered two consecutive nights 90 mins prior to sleep by polysomnography; type: functional
[38] = system: Homo sapiens; assay: Effect on sleep parameter in insomnia patient assessed as wake after sleep onset time at 10 mg, po administered two consecutive nights 90 mins prior to sleep by polysomnography; type: functional
[39] = system: Plasma; assay: Drug metabolism in human plasma assessed as 2-(((S)-1-(5-(4-fluorophenyl)-2-methylthiazole-4-carbonyl)piperidin-2-yl)methyl)-3,5-dihydroxy-3,4-dihydroisoquinolin-1(2H)-one formation at 30 mg, po by LSC analysis; type: ADME, organism-based; details: in vivo
Outline: (§1)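 Eight healthy subjects received a single 30 mg oral dose of radiolabeled compound. Plasma extracts were profiled for metabolites, each expressed as a percentage of the radioactive dose.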

[40] = system: Homo sapiens; assay: Effect on sleep parameter in insomnia patient assessed as total sleep time at 30 mg, po administered two consecutive nights 90 mins prior to sleep by polysomnography; type: functional
[41] = system: Plasma; assay: Drug metabolism in human plasma assessed as (S)-2-(2-((1-(5-(4-fluorophenyl)-2-methylthiazole-4-carbonyl)piperidin-2-yl)methylcarbamoyl)-6-hydroxyphenyl)acetic acid formation at 30 mg, po by LSC analysis; type: ADME, organism-based; details: in vivo; outline: as §1
[42] = Apparent half life of the compound in human; type: ADME, organism-based; details: in vivo, read-out: t1/2(app) (converted)
[43] = system: Homo sapiens; assay: Effect on sleep parameter in insomnia patient assessed as latency to persistent sleep time at 10 mg, po administered two consecutive nights 90 mins prior to sleep by polysomnography; type: functional
[44] = system: Homo sapiens; assay: Effect on sleep parameter in insomnia patient assessed as sleep efficiency at 60 mg, po administered two consecutive nights 90 mins prior to sleep by polysomnography; type: functional
[45] = system: Homo sapiens; assay: Effect on sleep parameter in insomnia patient assessed as total sleep time at 60 mg, po administered two consecutive nights 90 mins prior to sleep by polysomnography; type: functional
[46] = system: Homo sapiens; assay: Effect on sleep parameter in insomnia patient assessed as latency to persistent sleep time at 60 mg, po administered two consecutive nights 90 mins prior to sleep by polysomnography; type: functional
[47] = system: Homo sapiens; assay: Effect on sleep parameter in insomnia patient assessed as sleep efficiency at 30 mg, po administered two consecutive nights 90 mins prior to sleep by polysomnography; type: functional
[48] = system: Homo sapiens; assay: Effect on sleep parameter in insomnia patient assessed as sleep efficiency at 10 mg, po administered two consecutive nights 90 mins prior to sleep by polysomnography; type: functional
[49] = system: Homo sapiens; assay: Effect on sleep parameter in insomnia patient assessed as wake after sleep onset time at 60 mg, po administered two consecutive nights 90 mins prior to sleep by polysomnography; type: functional
[50] = Half life in human plasma; type: ADME, organism-based
[51] = system: Homo sapiens; assay: Effect on sleep parameter in insomnia patient assessed as total sleep time at 10 mg, po administered two consecutive nights 90 mins prior to sleep by polysomnography; type: functional
[52] = system: Homo sapiens; assay: Effect on sleep parameter in insomnia patient assessed as latency to persistent sleep time at 30 mg, po administered two consecutive nights 90 mins prior to sleep by polysomnography; type: functional

Cytochrome P450 3A4, sequence (P08684 whole entry): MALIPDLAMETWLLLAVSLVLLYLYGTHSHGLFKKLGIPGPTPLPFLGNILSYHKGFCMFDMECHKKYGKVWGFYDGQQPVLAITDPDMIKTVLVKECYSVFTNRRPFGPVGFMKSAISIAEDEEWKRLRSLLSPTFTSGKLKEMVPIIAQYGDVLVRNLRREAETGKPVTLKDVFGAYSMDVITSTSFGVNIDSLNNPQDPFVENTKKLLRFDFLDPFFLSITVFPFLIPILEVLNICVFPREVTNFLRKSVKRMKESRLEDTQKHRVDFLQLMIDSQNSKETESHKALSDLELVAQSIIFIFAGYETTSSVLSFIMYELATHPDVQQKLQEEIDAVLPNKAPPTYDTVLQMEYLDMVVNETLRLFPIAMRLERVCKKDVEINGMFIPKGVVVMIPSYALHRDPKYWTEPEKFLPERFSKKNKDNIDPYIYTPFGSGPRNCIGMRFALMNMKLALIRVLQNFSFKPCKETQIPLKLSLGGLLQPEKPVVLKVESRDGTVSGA

## COc1ccc(CNC(=O)c2cc(-c3cncc(Cl)c3)cnc2-c2ccccn2)nc1OC [MK-1064]
[1]
  IC50: 1.79 µM
[2]
  logD: 1.8
[3]
  IC50: 0.018 µM
[4]
  Activity: 1 mg/kg
[5]
  half-life: 1.6 h
[6]
  bioavailability: 16%
[7]
  Activity: 20 mg/kg
[8]
  Activity: 100 mg/kg
[9]
  clearance: 12 mL/min/kg
[10]
  Activity: 10 mg/kg
[11]
  fraction unbound: 0.06
[12]
  clearance: 36 mL/min/kg
[13]
  half-life: 1 h
[14]
  clearance: 16 mL/min/kg
[15]
  half-life: 0.3 h
[16]
  Activity: 85%
[17]
  fraction unbound: 0.03
[18]
  fraction unbound: 0.29
[19]
  IC50: 28 µM
[20]
  bioavailability: 48%
[21]
  Tmax: 1 h
[22]
  bioavailability: 54%
[23]
  fraction unbound: 0.19
[24]
  half-life: 0.8 h
[25]
  Occ90: 695 nM

## COc1ccc(S(=O)(=O)N2CCC[C@H]2C(=O)Nc2cc(C)cc(C)c2)cc1 [ACT-462206]
[4]
  Activity: 100 mg/kg
[26]
  half-life: 1.7 h
[27]
  bioavailability: 52%
[28]
  clearance: 29 mL/min/kg
[29]
  clearance: 11 mL/min/kg
[30]
  fraction unbound: 0.007
[17]
  fraction unbound: 0.007
[18]
  fraction unbound: 0.011
[31]
  half-life: 1.9 h
[32]
  bioavailability: 39%
[33]
  Activity: 100 mg/kg
[34]
  half-life: 10 h
[35]
  Tmax: 1.5 h
[36]
  Kp: 0.46

## Cc1nc(C(=O)N2CCCC[C@H]2CNC(=O)c2cccc3occc23)c(-c2ccc(F)cc2)s1 (stereo in doubt; form 1) [SB-649868]
[37]
  Time: -18.4 min
[38]
  Time: 3.2 min
[39]
  Drug metabolism: 2 %ID
[40]
  Time: 49.7 min
[41]
  Drug metabolism: 11 %ID
[42]
  half-life: 5 h
[43]
  Time: -26.1 min
[44]
  Activity: 14.6%
[45]
  Time: 69.8 min
[46]
  Time: -43.7 min
[47]
  Activity: 10.4%
[48]
  Activity: 4.7%
[49]
  Time: -29 min
[50]
  half-life: 4 h
[51]
  Time: 22.4 min
[52]
  Time: -33 min

— ChEMBL document CHEMBL3769367, “Orexin Receptor Antagonists: New Therapeutic Agents for the Treatment of Insomnia” (J Med Chem, 2016)
